Numbered stars: 1 amine (or outer) side, 2 acyl side, 3 side chain; on linkers, the order of the positions; unused ones are H or OH. Bridge positions count the residues as written; N and C are the ends. Square brackets hold non-standard residues; d marks the D form. Peptide text beside a SMILES is read from it. * marks the point of attachment. Orn(4R-OH,5R-OCH2CH2NMe3+) = C[N+](C)(C)CCO[C@@H](N[*:3])[C@H](O)C[C@H](N[*:1])C(=O)[*:2]; pTerphenylCO(4''-OnC5H11) = CCCCCOc1ccc(-c2ccc(-c3ccc(C(=O)*)cc3)cc2)cc1; hTyr(3S-OH,4S-OH) = N[C@H](C(=O)O)[C@H](O)[C@@H](O)c1ccc(O)cc1; Pro(3S-OH,4S-Me) = C[C@H]1CN[C@H](C(=O)O)[C@H]1O; Hyp = O=C(O)[C@@H]1C[C@@H](O)CN1
Legend:
[1] = Safety: treatment-emergent adverse events; type: in vivo, patients (adults); conditions: safety population
Summary of the method: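 Post-hoc pooled data from two randomised, double-blind, double-dummy trials. The safety population was adults in the ICU at randomisation who received ≥1 dose. Dosing was IV test compound weekly (400 mg Day 1, 200 mg Day 8, optional later 200 mg) or IV comparator echinocandin daily (70 mg Day 1, then 50 mg/day). TEAEs ran from dosing to follow-up, coded MedDRA 23.0, graded mild/moderate/severe, and summarised descriptively.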

[2] = cited from earlier work
[3] = ICU at randomisation, n=46 rezafungin, n=67 caspofungin
[4] = ICU at randomisation, number of events per severity

CCCCCOc1ccc(-c2ccc(-c3ccc(C(=O)N[C@H]4C[C@@H](O)[C@@H](OCC[N+](C)(C)C)NC(=O)[C@@H]5[C@@H](O)[C@@H](C)CN5C(=O)[C@H]([C@@H](C)O)NC(=O)[C@H]([C@H](O)[C@@H](O)c5ccc(O)cc5)NC(=O)[C@@H]5C[C@@H](O)CN5C(=O)[C@H]([C@@H](C)O)NC4=O)cc3)cc2)cc1 [Rezafungin] ({pTerphenylCO(4''-OnC5H11)}-[Orn(4R-OH,5R-OCH2CH2NMe3+)]T[Hyp][hTyr(3S-OH,4S-OH)]T[Pro(3S-OH,4S-Me)]; lactam 1-C)
TEAE: Abdominal abscess, patients [1, 3]: 1 (2.2) n (%) | TEAE: Abdominal pain, patients [1, 3]: 4 (8.7) n (%) | TEAE: Acidosis, patients [1, 3]: 1 (2.2) n (%) | TEAE: Acute kidney injury, patients [1, 3]: 1 (2.2) n (%) | TEAE: Anaemia, patients [1, 3]: 7 (15.2) n (%) | TEAE: Atrial fibrillation, patients [1, 3]: 3 (6.5) n (%) | TEAE: Bradycardia, patients [1, 3]: 1 (2.2) n (%) | TEAE: Constipation, patients [1, 3]: 2 (4.3) n (%) | TEAE: Decubitus ulcer, patients [1, 3]: 3 (6.5) n (%) | TEAE: Deep vein thrombosis, patients [1, 3]: 1 (2.2) n (%) | TEAE: Diarrhoea, patients [1, 3]: 7 (15.2) n (%) | TEAE: Dyspnoea, patients [1, 3]: 0 (0) n (%) | TEAE: Fluid overload, patients [1, 3]: 4 (8.7) n (%) | TEAE: Hyperkalaemia, patients [1, 3]: 2 (4.3) n (%) | TEAE: Hypertension, patients [1, 3]: 3 (6.5) n (%) | TEAE: Hypokalaemia, patients [1, 3]: 4 (8.7) n (%) | TEAE: Hypotension, patients [1, 3]: 3 (6.5) n (%) | TEAE: Insomnia, patients [1, 3]: 4 (8.7) n (%) | TEAE: Multiple organ dysfunction syndrome, patients [1, 3]: 3 (6.5) n (%) | TEAE: Nausea, patients [1, 3]: 4 (8.7) n (%) | TEAE: Peripheral oedema, patients [1, 3]: 3 (6.5) n (%) | TEAE: Pleural effusion, patients [1, 3]: 0 (0) n (%) | TEAE: Pneumonia, patients [1, 3]: 3 (6.5) n (%) | TEAE: Pneumothorax, patients [1, 3]: 0 (0) n (%) | TEAE: Pyrexia, patients [1, 3]: 2 (4.3) n (%) | TEAE: Respiratory failure, patients [1, 3]: 0 (0) n (%) | TEAE: Sepsis, patients [1, 3]: 5 (10.9) n (%) | TEAE: Septic shock, patients [1, 3]: 6 (13.0) n (%) | TEAE: Vomiting, patients [1, 3]: 7 (15.2) n (%) | ≥ 1 TEAE [1, 3]: 41 (89.1) n (%) | ≥ 1 TEAE leading to study/drug discontinuation [1, 3]: 8 (17.4) n (%) | ≥ 1 serious TEAE [1, 3]: 28 (60.9) n (%) | ≥ 1 study drug-related TEAE [1, 3]: 4 (8.7) n (%) | ≥ 1 study drug-related TEAE leading to study/drug discontinuation [1, 3]: 0 (0) n (%) | ≥ 1 study drug-related serious TEAE [1, 3]: 1 (2.2) n (%) | TEAE: Abdominal abscess, event severity (n): mild/moderate/severe [1, 4]: 0/1/0 | TEAE: Abdominal pain, event severity (n): mild/moderate/severe [1, 4]: 1/2/1 | TEAE: Acidosis, event severity (n): mild/moderate/severe [1, 4]: 1/1/0 | TEAE: Acute kidney injury, event severity (n): mild/moderate/severe [1, 4]: 1/1/0 | TEAE: Anaemia, event severity (n): mild/moderate/severe [1, 4]: 2/4/1 | TEAE: Atrial fibrillation, event severity (n): mild/moderate/severe [1, 4]: 1/2/0 | TEAE: Bradycardia, event severity (n): mild/moderate/severe [1, 4]: 0/1/0 | TEAE: Constipation, event severity (n): mild/moderate/severe [1, 4]: 2/0/0 | TEAE: Decubitus ulcer, event severity (n): mild/moderate/severe [1, 4]: 2/1/0 | TEAE: Deep vein thrombosis, event severity (n): mild/moderate/severe [1, 4]: 1/0/0 | TEAE: Diarrhoea, event severity (n): mild/moderate/severe [1, 4]: 6/1/0 | TEAE: Dyspnoea, event severity (n): mild/moderate/severe [1, 4]: 0/0/0 | TEAE: Fluid overload, event severity (n): mild/moderate/severe [1, 4]: 0/3/1 | TEAE: Hyperkalaemia, event severity (n): mild/moderate/severe [1, 4]: 2/0/0 | TEAE: Hypertension, event severity (n): mild/moderate/severe [1, 4]: 2/1/0 | TEAE: Hypokalaemia, event severity (n): mild/moderate/severe [1, 4]: 3/1/0 | TEAE: Hypotension, event severity (n): mild/moderate/severe [1, 4]: 2/1/0 | TEAE: Insomnia, event severity (n): mild/moderate/severe [1, 4]: 3/1/0 | TEAE: Multiple organ dysfunction syndrome, event severity (n): mild/moderate/severe [1, 4]: 0/0/3 | TEAE: Nausea, event severity (n): mild/moderate/severe [1, 4]: 0/4/0 | TEAE: Peripheral oedema, event severity (n): mild/moderate/severe [1, 4]: 3/0/0 | TEAE: Pleural effusion, event severity (n): mild/moderate/severe [1, 4]: 0/0/0 | TEAE: Pneumonia, event severity (n): mild/moderate/severe [1, 4]: 0/0/3 | TEAE: Pneumothorax, event severity (n): mild/moderate/severe [1, 4]: 0/0/0 | TEAE: Pyrexia, event severity (n): mild/moderate/severe [1, 4]: 1/1/0 | TEAE: Respiratory failure, event severity (n): mild/moderate/severe [1, 4]: 0/0/0 | TEAE: Sepsis, event severity (n): mild/moderate/severe [1, 4]: 3/2/1 | TEAE: Septic shock, event severity (n): mild/moderate/severe [1, 4]: 0/1/5 | TEAE: Vomiting, event severity (n): mild/moderate/severe [1, 4]: 4/4/0 | Study drug-related serious TEAEs, events ([1]; each event n = 1): infusion-related reaction | half-life [2]: 120 to 140 h

From publication PMC11520665 (Critical Care, 2024)
